# Results published in ChEMBL document CHEMBL4038284, “Synthesis of novel quinoline-based 4,5-dihydro-1H-pyrazoles as potential anticancer, antifungal, antibacterial and antiprotozoal agents” (Eur J Med Chem, 2017).
# Columns and labels:
# Klebsiella pneumoniae [1] = assay: Antibacterial activity against ESBL positive Klebsiella pneumoniae ATCC 700603 after 24 hrs by resazurin dye based microdilution assay; format: functional; details: Klebsiella pneumoniae, 700603, 24 h
# Method in brief: (§1)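 MIC taken as the lowest concentration giving visible inhibition and/or by resazurin (1 mg/mL). Gentamicin was the control. Run in duplicate, repeated at least three times.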
# Klebsiella pneumoniae [2] = assay: Antibacterial activity against carbapenemase positive Klebsiella pneumoniae BAA 1705 after 24 hrs by resazurin dye based microdilution assay; format: functional; details: BAA 1705, 24 h; method in brief: as §1
# Leishmania panamensis = assay: Antileshmanial activity against EpiR/GFP fused Leishmania panamensis MHOM/CO/87/UA140 intracellular amastigotes infected in human […] cells after 72 hrs by flow cytometric method; format: functional, cell-based; details: MHOM/CO/87/UA140, 72 h
# Method in brief: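 PMA-treated U-937 cells (3 × 10^5 cells/mL) infected with stationary-phase GFP L. panamensis promastigotes (15:1), 3 h at 34 °C, then washed. After 24 h, compounds added at 50, 12.5, 3.125 and 0.78 µg/mL for 72 h at 37 °C. EC50 by Probit; triplicate, two experiments.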
# Candida albicans [3] = assay: Antifungal activity against Candida albicans ATCC 10231 incubated for 48 hrs under dark condition by broth microdilution method; format: functional; details: ATCC 10231, 48 h
# Method in brief: (§2)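 CLSI M27-A3 broth microdilution in RPMI-1640, DMSO ≤1%, compounds at 250-0.98 µg/mL final. Inoculum 1-5 × 10^3 CFU/mL. Incubated 48 h at 30 °C in a moist dark chamber, read at OD405. MIC80 and MIC50 taken from % inhibition dose-response curves (mean ± SEM, triplicate). Amphotericin B was the positive control.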
# Cryptococcus neoformans [4] = assay: Antifungal activity against Cryptococcus neoformans ATCC 32264 incubated for 48 hrs under dark condition by broth microdilution method; format: functional; details: ATCC 32264, 48 h; method in brief: as §2
# Candida albicans [5] = assay: Growth inhibition of Candida albicans ATCC 10231 at 250 ug/ml incubated for 48 hrs under dark condition by broth microdilution method relative to control; format: functional; details: ATCC 10231, 48 h, read-out: GI
# Method in brief: (§3)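 CLSI M27-A3 broth microdilution in RPMI-1640, DMSO ≤1%. Inoculum 1-5 × 10^3 CFU/mL. Incubated 48 h at 30 °C, dark. % inhibition = 100 − (OD405 test − sterility control)/(OD405 growth control − sterility control), with growth and sterility control wells. Triplicate.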
# Candida albicans [6] = assay: Growth inhibition of Candida albicans ATCC 10231 at 125 ug/ml incubated for 48 hrs under dark condition by broth microdilution method relative to control; format: functional; details: ATCC 10231, 48 h, read-out: GI; method in brief: as §3
# Candida albicans [7] = assay: Growth inhibition of Candida albicans ATCC 10231 at 62.5 ug/ml incubated for 48 hrs under dark condition by broth microdilution method relative to control; format: functional; details: ATCC 10231, 48 h, read-out: GI; method in brief: as §3
# Candida albicans [8] = assay: Growth inhibition of Candida albicans ATCC 10231 at 31.25 ug/ml incubated for 48 hrs under dark condition by broth microdilution method relative to control; format: functional; details: ATCC 10231, 48 h, read-out: GI; method in brief: as §3
# Candida albicans [9] = assay: Growth inhibition of Candida albicans ATCC 10231 at 15.62 ug/ml incubated for 48 hrs under dark condition by broth microdilution method relative to control; format: functional; details: ATCC 10231, 48 h, read-out: GI; method in brief: as §3
# Candida albicans [10] = assay: Growth inhibition of Candida albicans ATCC 10231 at 7.8 ug/ml incubated for 48 hrs under dark condition by broth microdilution method relative to control; format: functional; details: ATCC 10231, 48 h, read-out: GI; method in brief: as §3
# Candida albicans [11] = assay: Growth inhibition of Candida albicans ATCC 10231 at 3.4 ug/ml incubated for 48 hrs under dark condition by broth microdilution method relative to control; format: functional; details: ATCC 10231, 48 h, read-out: GI
# Cryptococcus neoformans [12] = assay: Growth inhibition of Cryptococcus neoformans ATCC 32264 at 250 ug/ml incubated for 48 hrs under dark condition by broth microdilution method relative to control; format: functional; details: ATCC 32264, 48 h, read-out: GI; method in brief: as §3
# Cryptococcus neoformans [13] = assay: Growth inhibition of Cryptococcus neoformans ATCC 32264 at 125 ug/ml incubated for 48 hrs under dark condition by broth microdilution method relative to control; format: functional; details: ATCC 32264, 48 h, read-out: GI; method in brief: as §3
# Cryptococcus neoformans [14] = assay: Growth inhibition of Cryptococcus neoformans ATCC 32264 at 62.5 ug/ml incubated for 48 hrs under dark condition by broth microdilution method relative to control; format: functional; details: ATCC 32264, 48 h, read-out: GI; method in brief: as §3
# Cryptococcus neoformans [15] = assay: Growth inhibition of Cryptococcus neoformans ATCC 32264 at 31.25 ug/ml incubated for 48 hrs under dark condition by broth microdilution method relative to control; format: functional; details: ATCC 32264, 48 h, read-out: GI; method in brief: as §3
# Cryptococcus neoformans [16] = assay: Growth inhibition of Cryptococcus neoformans ATCC 32264 at 15.62 ug/ml incubated for 48 hrs under dark condition by broth microdilution method relative to control; format: functional; details: ATCC 32264, 48 h, read-out: GI; method in brief: as §3
# Cryptococcus neoformans [17] = assay: Growth inhibition of Cryptococcus neoformans ATCC 32264 at 7.8 ug/ml incubated for 48 hrs under dark condition by broth microdilution method relative to control; format: functional; details: ATCC 32264, 48 h, read-out: GI; method in brief: as §3
# Cryptococcus neoformans [18] = assay: Growth inhibition of Cryptococcus neoformans ATCC 32264 at 3.4 ug/ml incubated for 48 hrs under dark condition by broth microdilution method relative to control; format: functional; details: ATCC 32264, 48 h, read-out: GI
# Staphylococcus aureus [19] = assay: Antibacterial activity against methicillin-sensitive Staphylococcus aureus ATCC 25923 after 24 hrs by resazurin dye based microdilution assay; format: functional; details: ATCC 25923, 24 h; method in brief: as §1
# Staphylococcus aureus [20] = assay: Antibacterial activity against methicillin-resistant Staphylococcus aureus ATCC 43300 after 24 hrs by resazurin dye based microdilution assay; format: functional; details: ATCC 43300, 24 h
# Method in brief: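 Broth microdilution in Mueller Hinton broth, inoculum 5 × 10^5 – 8 × 10^5. Compound stocks diluted in MHB with 5% DMSO and 0.1% Tween 80. Incubation 24 h at 35-37 °C. MIC is the lowest concentration with visible growth inhibition and/or by resazurin (1 mg/mL) read-out. Gentamicin as control. Run in duplicate, replicated at least three times.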
# Staphylococcus aureus [21] = assay: Antibacterial activity against vancomycin-intermediate Staphylococcus aureus after 24 hrs by resazurin dye based microdilution assay; format: functional; method in brief: as §1
# Escherichia coli = assay: Antibacterial activity against Escherichia coli ATCC 25922 after 24 hrs by resazurin dye based microdilution assay; format: functional; details: ATCC 25922, 24 h; method in brief: as §1
# Pseudomonas aeruginosa = assay: Antibacterial activity against Pseudomonas aeruginosa ATCC 27853 after 24 hrs by resazurin dye based microdilution assay; format: functional; details: ATCC 27853, 24 h; method in brief: as §1
# Neisseria gonorrhoeae = assay: Antibacterial activity against beta lactamase positive Neisseria gonorrhoeae ATCC 31426 by oxidase test; format: functional
# Method in brief: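 Agar dilution MIC on GC agar with 1% isovitalex containing increasing compound concentrations. Plates inoculated with about 1×10^4 CFU (5 µL). MIC is the lowest concentration that inhibited growth, with growth confirmed by oxidase test. Run in duplicate, repeated at least three times.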
# Plasmodium falciparum = assay: Antiplasmodial activity against chloroquine-sensitive Plasmodium falciparum 3D7 assessed as reduction in parasitic LDH activity after 48 hrs by Malstat reagent based […] method; format: functional; details: 3D7, 48 h
# Method in brief: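 Unsynchronized P. falciparum 3D7 at 0.5% parasitemia and 1% hematocrit in RPMI with 3% Albumax II. Exposed to 100, 25, 6.25 and 1.56 µg/mL for 48 h at 37 °C under 90% N2/5% CO2/5% O2. After three freeze-thaw cycles, LDH measured with Malstat and NBT/PES, 1 h in the dark, read at 650 nm. IC50 by Probit; triplicate, ≥2 experiments.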
# U-937 = assay: Cytotoxicity against human U937 cells after 72 hrs by MTT assay; format: cell-based; details: u-937, 72 h
# Method in brief: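 Exponentially growing U-937 at 1 × 10^5 cells/mL in RPMI-1640 with 10% FBS were exposed to 200, 50, 12.5 and 3.125 µg/mL for 72 h at 37 °C, 5% CO2. MTT for 3 h, stopped with isopropanol/SDS, formazan read at 570 nm, blank-corrected. LC50 by Probit from % viability against untreated cells. Triplicate, at least two independent experiments.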
# Trypanosoma cruzi = assay: Antitrypanosomal activity against Trypanosoma cruzi Tulahuen intracellular amastigote harboring LacZ infected in human U937 cells after 72 hrs by CPRG/Nonidet reagent based spectrophotometric method; format: functional, cell-based; details: U-937, 72 h
# Method in brief: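 U-937 cells at 2.5 × 10^5 cells/mL in RPMI-1640 with 10% serum and 0.1 µg/mL PMA were infected with β-galactosidase-transfected Tulahuen epimastigotes at 5 parasites per cell. Infected cells were exposed to 50, 12.5, 3.125 and 0.78 µg/mL for 72 h. CPRG (100 uM) and 0.1% Nonidet P-40 were added for 3 h, read at 570 nm. EC50 by Probit. Triplicate, at least two experiments; benznidazole as reference.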
compound,measurement,setting,value
COc1ccc(C2=NN(c3cc(Cl)cc(Cl)c3)C(c3cccc(Nc4ccnc5cc(Cl)ccc45)c3)C2)cc1 (stereo not given),MIC,Klebsiella pneumoniae [1],> 1000 µg/mL
same,MIC,Klebsiella pneumoniae [2],> 1000 µg/mL
same,EC50,Leishmania panamensis,12.6 µg/mL
same,MIC50,Candida albicans [3],≥ 250 µg/mL
same,MIC80,Candida albicans [3],≥ 250 µg/mL
same,MIC50,Cryptococcus neoformans [4],≥ 250 µg/mL
same,MIC80,Cryptococcus neoformans [4],≥ 250 µg/mL
same,inhibition of growth at 250 µg/mL,Candida albicans [5],27.9%
same,inhibition of growth at 125 µg/mL,Candida albicans [6],10.3%
same,inhibition of growth at 62.5 µg/mL,Candida albicans [7],9.34%
same,inhibition of growth at 31.25 µg/mL,Candida albicans [8],5.03%
same,inhibition of growth at 15.62 µg/mL,Candida albicans [9],1.75%
same,inhibition of growth at 7.8 µg/mL,Candida albicans [10],1.72%
same,inhibition of growth at 3.4 µg/mL,Candida albicans [11],1.02%
same,inhibition of growth at 250 µg/mL,Cryptococcus neoformans [12],43%
same,inhibition of growth at 125 µg/mL,Cryptococcus neoformans [13],10.2%
same,inhibition of growth at 62.5 µg/mL,Cryptococcus neoformans [14],6.18%
same,inhibition of growth at 31.25 µg/mL,Cryptococcus neoformans [15],3.09%
same,inhibition of growth at 15.62 µg/mL,Cryptococcus neoformans [16],2.11%
same,inhibition of growth at 7.8 µg/mL,Cryptococcus neoformans [17],0%
same,inhibition of growth at 3.4 µg/mL,Cryptococcus neoformans [18],0%
same,MIC,Staphylococcus aureus [19],> 1000 µg/mL
same,MIC,Staphylococcus aureus [20],> 1000 µg/mL
same,MIC,Staphylococcus aureus [21],> 1000 µg/mL
same,MIC,Escherichia coli,> 1000 µg/mL
same,MIC,Pseudomonas aeruginosa,> 1000 µg/mL
same,MIC,Neisseria gonorrhoeae,> 1000 µg/mL
same,EC50,Plasmodium falciparum,10.4 µg/mL
same,LC50,U-937,> 200 µg/mL
same,EC50,Trypanosoma cruzi,31 µg/mL
